From article PMC5788303 (Journal of medicinal chemistry, 2017)
Values belong to the compound of their own block, whether it stands above or below them.

What was measured:
[1] = In situ mouse brain perfusion; type: in vivo
Summary of the method: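 Adult male mice, 25 ± 5 g, anaesthetised with i.p. ketamine 120 mg/kg plus xylazine. Right external carotid ligated; right common carotid cannulated with a 100 IU/mL heparin-filled catheter. Perfused with 100 μM test compound at 37 °C and 2.5 mL/min for 60 s, then washed 2 s with 4 °C drug-free buffer. Brain level measured (detection limit 5 pmol/g).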

[2] = test system: Abcg2 (Bcrp); test: Transporter protein expression by SRM/MRM LC-MS/MS, Abcg2; type: cell-based, mouse; details: 10 μM, 48 h, HCC cell crude membrane fraction
[3] = test system: NMDA receptors in murine HCC cells; test: Calcium imaging of NMDA-induced Ca2+ transients in murine HCC cells; type: cell-based, mouse; details: 150 μM NMDA
[4] = target: GluN1/GluN2A (Rattus norvegicus, UniProt Q00959); test: Two-electrode voltage-clamp electrophysiology, Xenopus oocytes, GluN1/GluN2A; type: biochemical; details: 100 μM glycine and 10 μM Glu
Sequence of GluN1/GluN2A (Q00959 23-1464, other chains not shown): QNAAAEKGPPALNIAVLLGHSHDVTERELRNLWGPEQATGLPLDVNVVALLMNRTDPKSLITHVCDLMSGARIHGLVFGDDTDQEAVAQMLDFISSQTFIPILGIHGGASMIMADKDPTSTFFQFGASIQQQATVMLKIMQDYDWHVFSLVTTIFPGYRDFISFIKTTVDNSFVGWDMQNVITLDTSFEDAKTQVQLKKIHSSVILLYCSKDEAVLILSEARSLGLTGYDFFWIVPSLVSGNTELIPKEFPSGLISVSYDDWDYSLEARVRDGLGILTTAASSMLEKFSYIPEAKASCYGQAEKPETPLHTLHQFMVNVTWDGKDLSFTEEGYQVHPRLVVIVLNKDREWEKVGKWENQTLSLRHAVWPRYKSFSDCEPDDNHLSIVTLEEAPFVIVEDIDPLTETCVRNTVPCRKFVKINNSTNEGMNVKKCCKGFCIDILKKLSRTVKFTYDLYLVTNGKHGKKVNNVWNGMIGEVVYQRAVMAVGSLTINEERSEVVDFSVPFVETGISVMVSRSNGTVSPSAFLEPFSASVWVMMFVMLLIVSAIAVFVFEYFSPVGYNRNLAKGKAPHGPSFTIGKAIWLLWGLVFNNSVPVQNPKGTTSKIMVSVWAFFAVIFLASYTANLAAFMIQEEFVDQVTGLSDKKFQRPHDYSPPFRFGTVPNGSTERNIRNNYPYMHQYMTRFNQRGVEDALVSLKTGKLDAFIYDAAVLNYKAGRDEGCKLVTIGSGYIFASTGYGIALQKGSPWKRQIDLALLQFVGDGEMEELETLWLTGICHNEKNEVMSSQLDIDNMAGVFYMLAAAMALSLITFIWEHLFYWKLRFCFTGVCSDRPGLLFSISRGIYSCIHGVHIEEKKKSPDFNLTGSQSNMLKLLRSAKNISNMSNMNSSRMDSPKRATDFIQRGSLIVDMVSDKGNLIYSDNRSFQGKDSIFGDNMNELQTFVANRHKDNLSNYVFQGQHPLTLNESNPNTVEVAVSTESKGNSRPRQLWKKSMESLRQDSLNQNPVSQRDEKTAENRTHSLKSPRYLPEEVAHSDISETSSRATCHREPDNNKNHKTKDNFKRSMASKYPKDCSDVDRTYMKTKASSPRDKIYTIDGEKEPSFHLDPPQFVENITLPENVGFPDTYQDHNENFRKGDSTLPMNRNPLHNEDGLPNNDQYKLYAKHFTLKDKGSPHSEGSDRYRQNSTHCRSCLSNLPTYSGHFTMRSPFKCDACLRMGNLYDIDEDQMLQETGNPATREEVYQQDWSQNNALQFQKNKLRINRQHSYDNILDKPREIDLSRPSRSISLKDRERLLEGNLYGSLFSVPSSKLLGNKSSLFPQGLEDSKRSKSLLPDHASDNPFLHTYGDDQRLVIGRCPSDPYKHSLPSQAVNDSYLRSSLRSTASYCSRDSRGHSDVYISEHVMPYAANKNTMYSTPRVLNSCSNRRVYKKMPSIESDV
Summary of the method: (§1)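 Rat GluN1 and GluN2A-D cRNAs injected 1:2 into Xenopus oocytes, held at 18 °C in Barth's solution. Recorded at room temperature 2–6 days later in 90 mM NaCl, 1 mM KCl, 10 mM HEPES, 0.5 mM BaCl2, 0.01 mM EDTA (pH 7.4), −40 mV. Currents evoked by 100 μM glycine plus Glu: 10 μM (2A), 3 μM (2B, 2C), 1 μM (2D). Per-oocyte Hill fits, mean ± SEM.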

[5] = test system: Abcc4 (Mrp4); test: Transporter protein expression by SRM/MRM LC-MS/MS, Abcc4; type: cell-based, mouse; details: 10 μM, 48 h, HCC cell crude membrane fraction
[6] = test system: Abcc2 (Mrp2); test: Transporter protein expression by SRM/MRM LC-MS/MS, Abcc2; type: cell-based, mouse; details: 10 μM, HCC cell crude membrane fraction
[7] = target: native KA receptors; test: Radioligand binding at native KA receptors; details: [3H]KA, rat synaptosomes
Summary of the method: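 Native kainate receptors in rat brain synaptosomes were labelled with [3H]KA, and displacement by the test compound was measured. IC50 and Ki values were derived from the binding data.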

[8] = test system: Abcb1 (Pgp); test: Transporter protein expression by SRM/MRM LC-MS/MS, Abcb1; type: cell-based, mouse; details: 10 μM, 48 h, HCC cell crude membrane fraction
[9] = target: GluN1/GluN2C (Rattus norvegicus, UniProt Q00961); test: Two-electrode voltage-clamp electrophysiology, Xenopus oocytes, GluN1/GluN2C; type: biochemical; details: 100 μM glycine and 3 μM Glu
Sequence of GluN1/GluN2C (Q00961 20-1237, other chains not shown): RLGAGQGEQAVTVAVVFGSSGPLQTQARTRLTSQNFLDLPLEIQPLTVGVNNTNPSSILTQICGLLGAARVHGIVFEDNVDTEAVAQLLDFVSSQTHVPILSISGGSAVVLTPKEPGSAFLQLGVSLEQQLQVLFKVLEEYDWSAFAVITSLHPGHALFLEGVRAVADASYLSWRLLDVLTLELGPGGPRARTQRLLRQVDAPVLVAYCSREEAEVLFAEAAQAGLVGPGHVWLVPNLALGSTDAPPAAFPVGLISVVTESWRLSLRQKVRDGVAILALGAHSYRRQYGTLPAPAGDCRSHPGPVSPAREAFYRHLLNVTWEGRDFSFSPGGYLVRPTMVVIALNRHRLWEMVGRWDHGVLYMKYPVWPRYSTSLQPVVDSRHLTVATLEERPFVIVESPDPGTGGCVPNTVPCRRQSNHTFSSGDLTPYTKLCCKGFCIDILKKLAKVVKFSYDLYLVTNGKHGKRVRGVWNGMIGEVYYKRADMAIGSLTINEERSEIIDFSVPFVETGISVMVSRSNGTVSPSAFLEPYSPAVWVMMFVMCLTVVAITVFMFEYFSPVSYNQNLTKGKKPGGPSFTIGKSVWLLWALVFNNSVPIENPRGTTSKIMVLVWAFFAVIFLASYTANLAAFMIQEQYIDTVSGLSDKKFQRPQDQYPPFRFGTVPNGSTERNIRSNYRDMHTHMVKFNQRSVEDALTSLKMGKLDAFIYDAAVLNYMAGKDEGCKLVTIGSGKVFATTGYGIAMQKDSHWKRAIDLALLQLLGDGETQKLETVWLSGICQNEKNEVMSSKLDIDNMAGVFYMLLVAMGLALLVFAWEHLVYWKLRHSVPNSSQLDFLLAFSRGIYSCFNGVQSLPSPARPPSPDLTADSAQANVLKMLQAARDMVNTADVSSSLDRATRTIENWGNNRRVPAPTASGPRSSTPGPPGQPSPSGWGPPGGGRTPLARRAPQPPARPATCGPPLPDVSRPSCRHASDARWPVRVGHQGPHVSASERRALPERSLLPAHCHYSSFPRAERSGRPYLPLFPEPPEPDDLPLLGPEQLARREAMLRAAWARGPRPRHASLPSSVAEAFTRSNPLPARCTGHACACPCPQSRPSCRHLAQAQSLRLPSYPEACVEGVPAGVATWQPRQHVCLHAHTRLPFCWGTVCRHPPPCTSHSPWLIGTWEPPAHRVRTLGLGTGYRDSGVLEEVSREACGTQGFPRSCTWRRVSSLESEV
Summary of the method: as §1

[10] = target: GluN1/GluN2B (Rattus norvegicus, UniProt Q00960); test: Two-electrode voltage-clamp electrophysiology, Xenopus oocytes, GluN1/GluN2B; type: biochemical; details: 100 μM glycine and 3 μM Glu
Summary of the method: as §1

[11] = test system: Slc2a1 (Glut1); test: Transporter protein expression by SRM/MRM LC-MS/MS, Slc2a1; type: cell-based, mouse; details: 10 μM, 48 h, HCC cell crude membrane fraction
[12] = target: GluN1/GluN2D (Rattus norvegicus, UniProt Q62645); test: Two-electrode voltage-clamp electrophysiology, Xenopus oocytes, GluN1/GluN2D; type: biochemical; details: 100 μM glycine and 1 μM Glu
Sequence of GluN1/GluN2D (Q62645 28-1323, other chains not shown): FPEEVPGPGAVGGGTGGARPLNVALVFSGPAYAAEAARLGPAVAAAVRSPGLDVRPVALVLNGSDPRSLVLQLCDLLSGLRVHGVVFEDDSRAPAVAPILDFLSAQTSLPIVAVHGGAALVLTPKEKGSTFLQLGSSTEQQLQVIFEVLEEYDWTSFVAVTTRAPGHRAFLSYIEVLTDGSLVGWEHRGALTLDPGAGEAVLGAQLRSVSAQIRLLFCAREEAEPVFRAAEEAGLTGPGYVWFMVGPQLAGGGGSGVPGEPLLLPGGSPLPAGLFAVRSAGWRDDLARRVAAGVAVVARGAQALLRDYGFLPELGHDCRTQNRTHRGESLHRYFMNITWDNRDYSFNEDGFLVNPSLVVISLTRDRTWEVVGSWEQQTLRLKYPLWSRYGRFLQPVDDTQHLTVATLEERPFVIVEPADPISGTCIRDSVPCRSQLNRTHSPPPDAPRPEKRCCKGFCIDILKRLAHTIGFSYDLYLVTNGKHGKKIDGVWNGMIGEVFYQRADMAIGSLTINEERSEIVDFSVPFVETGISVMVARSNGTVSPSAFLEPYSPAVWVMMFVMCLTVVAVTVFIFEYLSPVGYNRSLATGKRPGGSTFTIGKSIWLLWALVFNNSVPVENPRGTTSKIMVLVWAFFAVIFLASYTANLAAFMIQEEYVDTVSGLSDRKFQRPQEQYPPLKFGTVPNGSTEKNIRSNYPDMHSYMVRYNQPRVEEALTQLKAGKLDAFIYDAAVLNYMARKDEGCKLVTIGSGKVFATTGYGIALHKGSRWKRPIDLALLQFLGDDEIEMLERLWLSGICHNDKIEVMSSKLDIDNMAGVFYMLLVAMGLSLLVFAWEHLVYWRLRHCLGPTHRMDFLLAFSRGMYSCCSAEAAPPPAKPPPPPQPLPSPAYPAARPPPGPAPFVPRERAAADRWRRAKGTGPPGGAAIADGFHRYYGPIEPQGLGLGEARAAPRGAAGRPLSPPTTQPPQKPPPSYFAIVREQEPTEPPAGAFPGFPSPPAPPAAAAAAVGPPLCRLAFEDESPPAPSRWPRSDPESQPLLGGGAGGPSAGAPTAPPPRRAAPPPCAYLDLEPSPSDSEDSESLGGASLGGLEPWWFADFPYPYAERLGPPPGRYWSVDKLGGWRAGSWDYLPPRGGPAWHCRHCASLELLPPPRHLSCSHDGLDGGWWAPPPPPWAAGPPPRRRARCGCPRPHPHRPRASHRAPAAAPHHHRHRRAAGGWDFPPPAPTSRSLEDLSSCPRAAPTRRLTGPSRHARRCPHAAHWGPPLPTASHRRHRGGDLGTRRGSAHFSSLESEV
Summary of the method: as §1

[13] = target: native AMPA receptors; test: Radioligand binding at native AMPA receptors; details: read-out: AMPA IC50; [3H]AMPA, rat synaptosomes
Summary of the method: (§2)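 Native receptors in rat brain synaptosomes: AMPA labelled with [3H]AMPA, KA with [3H]KA, NMDA with [3H]CGP-39653. Recombinant homomeric rat GluK1-3 labelled with [3H]KA. IC50 and Ki values derived from displacement data.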

[14] = test system: Slc7a5 (Lat1); test: Transporter protein expression by SRM/MRM LC-MS/MS, Slc7a5; type: cell-based, mouse; details: 10 μM, 48 h, HCC cell crude membrane fraction
[15] = In vivo pharmacokinetics in mice, 10 mg/kg i.p.; set-up: species or system mouse
[16] = target: iGluRs; test: Binding affinity at iGluRs; set-up: species or system rat; details: native iGluRs and homomeric GluK1-3
Summary of the method: as §2

[17] = test system: mouse HCC cells; test: Anti-proliferative activity in vitro; type: cell-based; details: 72 h
Summary of the method: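 Mouse Nras-driven p53−/− HCC cells in DMEM with 2 mM L-glutamine, 10% heat-inactivated FBS and penicillin/streptomycin. Cells seeded at 2×10^4/well on collagen-coated plates and used one day later. Test compound given at 0.1–200 μM, or at 1, 2.5, 5 and 10 μM with or without a 100 μM second test compound, for 72 h with daily medium change. Viability read by resazurin fluorescence (ex 560/em 590 nm). IC50 by nonlinear regression, mean ± SEM.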

[18] = test system: native NMDA receptors; test: Radioligand binding at native NMDA receptors; set-up: species or system rat; details: compared with 1l / 1n

SMILES: Cl.O=C(O)c1cc([C@H]2CCN[C@@H]2C(=O)O)ccc1Cl [1l, (2S,3R)-3-(3-Carboxy-4-chlorophenyl)pyrrolidine-2-carboxylic acid hydrochloride]
brain concentration following perfusion ([1]; perfusion with 100 μM of the compound, detection limit of analytical method): < 5 pmol/g
Abcg2 (Bcrp) protein expression level [2]: 1.24± 0.13 fmol/μg of total protein
inhibition of NMDA-induced intracellular Ca2+ transients ([3]; compound at 25 and 41 μM): inhibit NMDA activation significantly
nH (Hillslope) [4]: 1.3
Abcc4 (Mrp4) protein expression level [5]: 0.27 ± 0.04 fmol/μg of total protein
Abcc2 protein expression [6]: below the lower limit of quantification
KA IC50 [7]: >100 µM
Abcb1 (Pgp) protein expression level [8]: 0.39± 0.06 fmol/μg of total protein
nH (Hillslope) [9]: 1.0
nH (Hillslope) [10]: 1.3
Slc2a1 (Glut1) protein expression level [11]: 13.2± 0.53 fmol/μg of total protein
nH (Hillslope) [12]: 1.3
IC50 [13]: > 100 µM
Slc7a5 (Lat1) protein expression level [14]: 5.72± 1.61 fmol/μg of total protein
changes in the behavior of the mice after injection ([15]; 10 mg/kg i.p.): no observable changes in the behavior
brain concentration ([15]; 30 min after 10 mg/kg i.p.): 0.3 nmol/g
brain concentration ([15]; 60 min after 10 mg/kg i.p.): 0.1 nmol/g

SMILES: Cl.NC(=O)c1cccc([C@H]2CCN[C@@H]2C(=O)O)c1 [1h, (2S,3R)-3-(3-Carbamoylphenyl)-2-carboxypyrrolidin-1-ium chloride]
KA IC50 [7]: >100 µM
IC50 or Ki at the iGluRs [16]: > 100 µM
IC50 [13]: > 100 µM

SMILES: N[C@H](CCCP(=O)(O)O)C(=O)O [D-AP5, reference compound]
inhibition of NMDA-induced intracellular Ca2+ transients ([3]; compound at 20 μM): inhibit NMDA activation significantly

SMILES: Cl.O=C(O)[C@H]1NCC[C@@H]1c1cccc(C(F)(F)F)c1 [1e, (2S,3R)-2-Carboxy-3-(3-(trifluoromethyl)phenyl)pyrrolidin-1-ium chloride]
KA IC50 [7]: >100 µM
IC50 [13]: > 100 µM

SMILES: Cl.Cl.Nc1cccc([C@H]2CCN[C@@H]2C(=O)O)c1 [1f, (2S,3R)-3-(3-Aminophenyl)pyrrolidine-2-carboxylic acid dihydrochloride]
KA IC50 [7]: >100 µM
IC50 [13]: > 100 µM

SMILES: CNC(=O)c1cc(Oc2ccc(NC(=O)Nc3ccc(Cl)c(C(F)(F)F)c3)cc2)ccn1 [sorafenib]
IC50 ([17]; read-out: IC50 on HCC cell viability): 7.4 ± 1.7 µM
viability at 1 µM ([17]; read-out: cell viability): 88 ± 3%
viability at 2.5 µM ([17]; read-out: cell viability): 82 ± 3%
viability at 5 µM ([17]; read-out: cell viability): 72 ± 1%
viability at 10 µM ([17]; read-out: cell viability): 31 ± 2%

SMILES: Cl.O=C(O)[C@H]1NCC[C@@H]1c1cccc(Cl)c1 [1d, (2S,3R)-2-Carboxy-3-(3-chlorophenyl)pyrrolidin-1-ium chloride]
KA IC50 [7]: >100 µM
IC50 [13]: > 100 µM

SMILES: Cl.N#Cc1cccc([C@H]2CCN[C@@H]2C(=O)O)c1 [1g, (2S,3R)-3-(3-Cyanophenyl)pyrrolidine-2-carboxylic acid hydrochloride]
KA IC50 [7]: >100 µM
IC50 [13]: > 100 µM

SMILES: Cc1ccc([C@H]2CCN[C@@H]2C(=O)O)cc1C(=O)O.Cl [1m, (2S,3R)-3-(3-Carboxy-4-methylphenyl)pyrrolidine-2-carboxylic acid hydrochloride]
KA IC50 [7]: >100 µM
drop in binding affinity for native NMDA receptors [18]: 30 fold
IC50 [13]: > 100 µM

More lines, now with the values ahead:

BBB penetration ([1]; mouse in situ brain perfusion): does not penetrate the BBB
SMILES: O=C(O)c1cccc([C@H]2CCN[C@@H]2C(=O)O)c1 [1a, (2S,3R)-3-(3-Carboxyphenyl)pyrrolidine-2-Carboxylic Acid]

KA IC50 [7]: >100 µM
IC50 or Ki at the iGluRs [16]: > 100 µM
IC50 [13]: > 100 µM
SMILES: Cl.O=C(O)[C@H]1NCC[C@@H]1c1cccc(B(O)O)c1 [1i, (2S,3R)-3-(3-Boronophenyl)pyrrolidine-2-carboxylic acid hydrochloride]

KA IC50 [7]: >100 µM
IC50 [13]: > 100 µM
SMILES: O=C(O)[C@H]1NCC[C@@H]1c1ccc(O)c(O)c1 [1j, (2S,3R)-3-(3,4-Dihydroxyphenyl)pyrrolidine-2-carboxylic acid]

KA IC50 [7]: >100 µM
IC50 [13]: > 100 µM
SMILES: Cl.O=C(O)c1cc([C@H]2CCN[C@@H]2C(=O)O)ccc1Br [1n, (2S,3R)-3-(3-Carboxy-4-bromophenyl)pyrrolidine-2-carboxylic acid hydrochloride]

IC50 [13]: > 100 µM
SMILES: O=C(O)c1cc([C@H]2CCN[C@@H]2C(=O)O)ccc1F [1k, (2S,3R)-2-Carboxy-3-(3-carboxy-4-fluorophenyl)pyrrolidin-1-ium chloride]
